A short description of this data set: Drug uptake in human HeLa cells assessed as cytosolic entry efficiency measured as fluorescence at 5 uM incubated for 2 hrs by flow cytometry relative to CPP9 (100%). It counts as ADME, cell-based. In outline: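 HeLa cells seeded 24 h earlier, given 5 μM naphthofluorescein-labelled peptide in DMEM with 1% or 10% FBS, 37 °C, 2 h. Cells DPBS-washed, trypsinized, flow cytometry with 633-nm excitation, APC channel, 10,000 live-cell events gated. Signal read as cytosolic entry because NF is non-fluorescent in acidic compartments; mean ± SD of three independent experiments, relative to CPP9 (100%).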

Consider 13 compounds from ChEMBL document CHEMBL4665872, “Rational design of cell-permeable cyclic peptides containing a d-Pro-l-Pro motif” (Bioorg Med Chem, 2020).

Where a SMILES comes first, the peptide text is derived from it. Side-chain parts run from the residue outwards. [ ]: non-standard residue; d: D form. The star is where a group is joined. X1 = NC(=O)[C@H](CCCCNC(=O)c1ccc2c(c1)C(=O)OC21c2ccc3cc(O)ccc3c2Oc2c1ccc1cc(O)ccc21)N*; 2Nal = N[C@@H](Cc1ccc2ccccc2c1)C(=O)O; AEEA = NCCOCCOCC(=O)O

As to `N=C(N)NCCC[C@@H]1NC(=O)[C@H](Cc2ccc3ccccc3c2)NC(=O)[C@@H](Cc2ccccc2)NC(=O)[C@H](CCC(=O)NCCOCCOCC(=O)N[C@@H](CCCCNC(=O)c2ccc3c(c2)C(=O)OC32c3ccc4cc(O)ccc4c3Oc3c2ccc2cc(O)ccc32)C(N)=O)NC(=O)[C@@H](CCCNC(=N)N)NC(=O)[C@H](CCCNC(=N)N)NC(=O)[C@@H](CCCNC(=N)N)NC1=O`, the RFU was 100%.
On to `C[C@@H]1NC(=O)[C@H](C)NC(=O)[C@H](Cc2ccccc2)NC(=O)[C@H](CCCNC(=N)N)NC(=O)[C@H](CCCNC(=N)N)NC(=O)[C@@H]2CCCN2C(=O)[C@H]2CCCN2C(=O)[C@H](CCCNC(=N)N)NC(=O)[C@H](Cc2ccc3ccccc3c2)NC(=O)[C@H](Cc2ccccc2)NC(=O)[C@H](C)NC(=O)[C@H](C)NC(=O)[C@H](CCC(=O)NCCOCCOCC(=O)N[C@@H](CCCCNC(=O)c2ccc3c(c2)C(=O)OC32c3ccc4cc(O)ccc4c3Oc3c2ccc2cc(O)ccc32)C(N)=O)NC(=O)[C@H](C)NC1=O`, for which the RFU is reported as 22%.
Consider `C[C@@H]1NC(=O)[C@H](C)NC(=O)[C@H](Cc2ccccc2)NC(=O)[C@H](CCCNC(=N)N)NC(=O)[C@@H](CCCNC(=N)N)NC(=O)[C@@H]2CCCN2C(=O)[C@H]2CCCN2C(=O)[C@H](CCCNC(=N)N)NC(=O)[C@H](Cc2ccc3ccccc3c2)NC(=O)[C@H](Cc2ccccc2)NC(=O)[C@H](C)NC(=O)[C@H](C)NC(=O)[C@H](CCC(=O)NCCOCCOCC(=O)N[C@@H](CCCCNC(=O)c2ccc3c(c2)C(=O)OC32c3ccc4cc(O)ccc4c3Oc3c2ccc2cc(O)ccc32)C(N)=O)NC(=O)[C@H](C)NC1=O`, for which the RFU is 32%.
Regarding `C[C@@H]1NC(=O)[C@H](Cc2ccccc2)NC(=O)[C@H](CCCNC(=N)N)NC(=O)[C@H](CCCNC(=N)N)NC(=O)[C@@H]2CCCN2C(=O)[C@H]2CCCN2C(=O)[C@@H](CCCNC(=N)N)NC(=O)[C@H](Cc2ccc3ccccc3c2)NC(=O)[C@H](Cc2ccccc2)NC(=O)[C@H](CCC(=O)NCCOCCOCC(=O)N[C@@H](CCCCNC(=O)c2ccc3c(c2)C(=O)OC32c3ccc4cc(O)ccc4c3Oc3c2ccc2cc(O)ccc32)C(N)=O)NC1=O`, the RFU is recorded as 8%.
In the case of `C[C@@H]1NC(=O)[C@H](CCCNC(=N)N)NC(=O)[C@H](CCC(=O)NCCOCCOCC(=O)N[C@@H](CCCCNC(=O)c2ccc3c(c2)C(=O)OC32c3ccc4cc(O)ccc4c3Oc3c2ccc2cc(O)ccc32)C(N)=O)NC(=O)[C@H](CCCNC(=N)N)NC(=O)[C@H](C)NC(=O)[C@H](CCCNC(=N)N)NC(=O)[C@H](Cc2ccccc2)NC(=O)[C@H](CCCNC(=N)N)NC(=O)[C@H](CCCNC(=N)N)NC(=O)[C@@H]2CCCN2C(=O)[C@H]2CCCN2C(=O)[C@@H](CCCNC(=N)N)NC(=O)[C@H](Cc2ccc3ccccc3c2)NC(=O)[C@H](Cc2ccccc2)NC1=O`, the RFU amounted to 34%.
Turning to `C[C@@H]1NC(=O)[C@H](C)NC(=O)[C@H](CCCNC(=N)N)NC(=O)[C@H](CCCNC(=N)N)NC(=O)[C@H](CCCNC(=N)N)NC(=O)[C@@H]2CCCN2C(=O)[C@H]2CCCN2C(=O)[C@H](CCCNC(=N)N)NC(=O)[C@H](Cc2ccc3ccccc3c2)NC(=O)[C@H](Cc2ccccc2)NC(=O)[C@H](C)NC(=O)[C@H](C)NC(=O)[C@H](CCC(=O)NCCOCCOCC(=O)N[C@@H](CCCCNC(=O)c2ccc3c(c2)C(=O)OC32c3ccc4cc(O)ccc4c3Oc3c2ccc2cc(O)ccc32)C(N)=O)NC(=O)[C@H](C)NC1=O`, the RFU is 21%.
Turning to `C[C@@H]1NC(=O)[C@H](C)NC(=O)[C@H](Cc2ccccc2)NC(=O)[C@H](CCCNC(=N)N)NC(=O)[C@H](CCCNC(=N)N)NC(=O)[C@@H]2CCCN2C(=O)[C@H]2CCCN2C(=O)[C@@H](CCCNC(=N)N)NC(=O)[C@H](Cc2ccc3ccccc3c2)NC(=O)[C@H](Cc2ccccc2)NC(=O)[C@H](C)NC(=O)[C@H](C)NC(=O)[C@H](CCC(=O)NCCOCCOCC(=O)N[C@@H](CCCCNC(=O)c2ccc3c(c2)C(=O)OC32c3ccc4cc(O)ccc4c3Oc3c2ccc2cc(O)ccc32)C(N)=O)NC(=O)[C@H](C)NC1=O`, the RFU is 33%.
On to `C[C@@H]1NC(=O)[C@H](C)NC(=O)[C@H](Cc2ccccc2)NC(=O)[C@@H](CCCNC(=N)N)NC(=O)[C@H](CCCNC(=N)N)NC(=O)[C@@H]2CCCN2C(=O)[C@H]2CCCN2C(=O)[C@H](CCCNC(=N)N)NC(=O)[C@H](Cc2ccc3ccccc3c2)NC(=O)[C@H](Cc2ccccc2)NC(=O)[C@H](C)NC(=O)[C@H](C)NC(=O)[C@H](CCC(=O)NCCOCCOCC(=O)N[C@@H](CCCCNC(=O)c2ccc3c(c2)C(=O)OC32c3ccc4cc(O)ccc4c3Oc3c2ccc2cc(O)ccc32)C(N)=O)NC(=O)[C@H](C)NC1=O`, for which the RFU was 37%.
Take `C[C@@H]1NC(=O)[C@H](Cc2ccc3ccccc3c2)NC(=O)[C@H](Cc2ccccc2)NC(=O)[C@H](C)NC(=O)[C@H](CCC(=O)NCCOCCOCC(=O)N[C@@H](CCCCNC(=O)c2ccc3c(c2)C(=O)OC32c3ccc4cc(O)ccc4c3Oc3c2ccc2cc(O)ccc32)C(N)=O)NC(=O)[C@H](Cc2ccccc2)NC(=O)[C@H](CCCNC(=N)N)NC(=O)[C@H](CCCNC(=N)N)NC(=O)[C@@H]2CCCN2C(=O)[C@H](C)NC1=O` (cyclo([2Nal]AAPRRFE([AEEA-X1])AF)): the RFU is on record as 46%.
`C[C@@H]1NC(=O)[C@H](CCC(=O)NCCOCCOCC(=O)N[C@@H](CCCCNC(=O)c2ccc3c(c2)C(=O)OC32c3ccc4cc(O)ccc4c3Oc3c2ccc2cc(O)ccc32)C(N)=O)NC(=O)[C@H](Cc2ccccc2)NC(=O)[C@H](CCCNC(=N)N)NC(=O)[C@H](CCCNC(=N)N)NC(=O)[C@@H]2CCCN2C(=O)[C@H]2CCCN2C(=O)[C@@H](CCCNC(=N)N)NC(=O)[C@H](Cc2ccc3ccccc3c2)NC(=O)[C@H](Cc2ccccc2)NC1=O`: the RFU is listed as 94%.
Under `C[C@@H]1NC(=O)[C@H](C)NC(=O)[C@H](Cc2ccccc2)NC(=O)[C@H](CCCNC(=N)N)NC(=O)[C@H](CCCNC(=N)N)NC(=O)[C@@H]2CCCN2C(=O)[C@H]2CCCN2C(=O)[C@H](CCCNC(=N)N)NC(=O)[C@@H](Cc2ccc3ccccc3c2)NC(=O)[C@H](Cc2ccccc2)NC(=O)[C@H](C)NC(=O)[C@H](C)NC(=O)[C@H](CCC(=O)NCCOCCOCC(=O)N[C@@H](CCCCNC(=O)c2ccc3c(c2)C(=O)OC32c3ccc4cc(O)ccc4c3Oc3c2ccc2cc(O)ccc32)C(N)=O)NC(=O)[C@H](C)NC1=O` stands 51%.
In the case of `C[C@@H]1NC(=O)[C@H](C)NC(=O)[C@H](Cc2ccc3ccccc3c2)NC(=O)[C@H](CCCNC(=N)N)NC(=O)[C@H](CCCNC(=N)N)NC(=O)[C@@H]2CCCN2C(=O)[C@H]2CCCN2C(=O)[C@H](CCCNC(=N)N)NC(=O)[C@H](CCCNC(=N)N)NC(=O)[C@H](Cc2ccccc2)NC(=O)[C@H](C)NC(=O)[C@H](C)NC(=O)[C@H](CCC(=O)NCCOCCOCC(=O)N[C@@H](CCCCNC(=O)c2ccc3c(c2)C(=O)OC32c3ccc4cc(O)ccc4c3Oc3c2ccc2cc(O)ccc32)C(N)=O)NC(=O)[C@H](C)NC1=O`, the RFU turned out to be 5.7%.
`C[C@@H]1NC(=O)[C@H](C)NC(=O)[C@H](CCCNC(=N)N)NC(=O)[C@H](CCCNC(=N)N)NC(=O)[C@H](CCCNC(=N)N)NC(=O)[C@@H]2CCCN2C(=O)[C@H]2CCCN2C(=O)[C@H](Cc2ccccc2)NC(=O)[C@H](Cc2ccc3ccccc3c2)NC(=O)[C@H](Cc2ccccc2)NC(=O)[C@H](C)NC(=O)[C@H](C)NC(=O)[C@H](CCC(=O)NCCOCCOCC(=O)N[C@@H](CCCCNC(=O)c2ccc3c(c2)C(=O)OC32c3ccc4cc(O)ccc4c3Oc3c2ccc2cc(O)ccc32)C(N)=O)NC(=O)[C@H](C)NC1=O`: the RFU is recorded as 8.3%.
